{"source": "ChEMBL document CHEMBL4350961", "about": "“Discovery of Pyrrolo[3,2- d]pyrimidin-4-one Derivatives as a New Class of Potent and Cell-Active Inhibitors of P300/CBP-Associated Factor Bromodomain” (J Med Chem, 2019)", "key": {"[1]": {"molecular_target": "ATPase family AAA domain-containing protein 2 (Homo sapiens) (UniProt Q6PL18)", "assay": "Binding affinity to human partial length ATAD2A (Q981 to R1108 residues) expressed in bacterial expression system at 1 uM by BROMOscan assay", "how_it_was_run": "(§1)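 BROMOscan bromodomain cross-screen run by an outside service, compound at 1 µM against 32 recombinant bromodomains. Binding given as percent of control.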"}, "[2]": {"molecular_target": "Inhibitor of nuclear factor kappa-B kinase subunit beta (Homo sapiens) (UniProt O14920)", "assay": "Inhibition of recombinant full-length human IKKbeta at 10 uM using peptide substrate measured after 40 mins in presence of [gamma33P]ATP by scintillation counting method"}, "[3]": {"molecular_target": "Serine/threonine-protein kinase Nek9 (Homo sapiens) (UniProt Q8TD19)", "assay": "Inhibition of recombinant human NEK9 (1 to 324 residues) at 10 uM using myelin basic protein as substrate measured after 40 mins in presence of [gamma33P]ATP by scintillation counting method"}, "[4]": {"molecular_target": "Calcium/calmodulin-dependent protein kinase type II subunit delta (Homo sapiens) (UniProt Q13557)", "sequence (Q13557 whole entry)": "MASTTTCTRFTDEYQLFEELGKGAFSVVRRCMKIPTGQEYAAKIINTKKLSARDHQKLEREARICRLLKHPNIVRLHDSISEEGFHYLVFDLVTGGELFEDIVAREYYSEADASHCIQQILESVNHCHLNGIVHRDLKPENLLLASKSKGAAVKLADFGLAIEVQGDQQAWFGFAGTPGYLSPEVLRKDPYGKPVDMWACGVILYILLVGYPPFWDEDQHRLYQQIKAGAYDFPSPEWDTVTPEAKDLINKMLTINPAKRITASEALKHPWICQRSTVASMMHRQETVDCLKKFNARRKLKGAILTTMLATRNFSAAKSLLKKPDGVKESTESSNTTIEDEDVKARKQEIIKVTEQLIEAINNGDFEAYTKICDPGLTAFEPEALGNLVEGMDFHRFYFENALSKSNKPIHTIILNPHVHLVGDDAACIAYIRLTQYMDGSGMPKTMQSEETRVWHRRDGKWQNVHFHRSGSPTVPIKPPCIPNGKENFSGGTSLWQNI", "assay": "Inhibition of recombinant full-length human CaMK2delta at 10 uM using calmodulin as substrate measured after 40 mins in presence of [gamma33P]ATP by scintillation counting method"}, "[5]": {"molecular_target": "Rhodopsin kinase GRK1 (Homo sapiens) (UniProt Q15835)", "sequence (Q15835 whole entry)": "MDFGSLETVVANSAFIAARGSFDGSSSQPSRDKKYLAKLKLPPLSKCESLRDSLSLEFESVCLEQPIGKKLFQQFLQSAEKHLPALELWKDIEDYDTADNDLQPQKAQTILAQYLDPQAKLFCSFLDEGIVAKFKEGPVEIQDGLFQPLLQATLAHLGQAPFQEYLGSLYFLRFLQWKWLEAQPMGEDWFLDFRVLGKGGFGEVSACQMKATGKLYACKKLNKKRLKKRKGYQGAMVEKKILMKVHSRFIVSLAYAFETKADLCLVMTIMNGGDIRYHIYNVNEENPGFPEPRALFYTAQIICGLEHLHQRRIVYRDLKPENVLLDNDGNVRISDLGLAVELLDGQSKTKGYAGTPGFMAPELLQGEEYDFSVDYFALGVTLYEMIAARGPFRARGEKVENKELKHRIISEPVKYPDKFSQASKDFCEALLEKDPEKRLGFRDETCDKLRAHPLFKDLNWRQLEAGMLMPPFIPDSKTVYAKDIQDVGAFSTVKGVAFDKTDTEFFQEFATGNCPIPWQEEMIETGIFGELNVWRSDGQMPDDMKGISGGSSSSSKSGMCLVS", "assay": "Inhibition of recombinant full-length human GRK1 at 10 uM using KKKKERLLDDRHDSGLDSMKDEE as substrate measured after 40 mins in presence of [gamma33P]ATP by scintillation counting method"}, "[6]": {"molecular_target": "Serine/threonine-protein kinase 4 (Homo sapiens) (UniProt Q13043)", "sequence (Q13043 whole entry)": "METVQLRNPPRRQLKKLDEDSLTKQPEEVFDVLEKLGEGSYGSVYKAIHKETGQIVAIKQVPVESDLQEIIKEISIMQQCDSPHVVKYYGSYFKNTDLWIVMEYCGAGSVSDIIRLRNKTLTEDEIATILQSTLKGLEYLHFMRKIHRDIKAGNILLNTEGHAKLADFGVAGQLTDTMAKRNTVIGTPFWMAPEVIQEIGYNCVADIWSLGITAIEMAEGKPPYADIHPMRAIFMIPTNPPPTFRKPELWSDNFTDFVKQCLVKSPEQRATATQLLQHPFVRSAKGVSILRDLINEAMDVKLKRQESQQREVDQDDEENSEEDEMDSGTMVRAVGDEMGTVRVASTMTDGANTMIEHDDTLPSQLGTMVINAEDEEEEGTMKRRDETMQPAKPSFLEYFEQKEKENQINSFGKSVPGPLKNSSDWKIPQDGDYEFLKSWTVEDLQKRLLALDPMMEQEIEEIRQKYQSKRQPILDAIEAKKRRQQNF", "assay": "Inhibition of recombinant full-length human MST1 at 10 uM using KKSRGDYMTMQIG as substrate measured after 40 mins in presence of [gamma33P]ATP by scintillation counting method"}, "[7]": {"molecular_target": "Cyclin-dependent kinase-like 1 (Homo sapiens) (UniProt Q00532)", "sequence (Q00532 whole entry, the tested form may be a part)": "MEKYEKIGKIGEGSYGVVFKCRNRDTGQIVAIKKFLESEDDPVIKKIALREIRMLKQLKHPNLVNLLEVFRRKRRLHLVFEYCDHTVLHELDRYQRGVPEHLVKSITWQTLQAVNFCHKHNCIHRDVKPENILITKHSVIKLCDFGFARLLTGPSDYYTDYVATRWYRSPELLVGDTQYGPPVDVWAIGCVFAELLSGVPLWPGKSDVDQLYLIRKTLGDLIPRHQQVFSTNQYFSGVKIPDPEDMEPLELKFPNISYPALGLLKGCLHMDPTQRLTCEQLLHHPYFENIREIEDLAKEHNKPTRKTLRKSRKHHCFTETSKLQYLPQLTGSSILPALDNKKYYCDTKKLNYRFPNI", "assay": "Inhibition of recombinant human CDKL1 (1 to 303 residues) at 10 uM using RRRFRPASPLRGP as substrate measured after 120 mins in presence of [gamma33P]ATP by scintillation counting method"}, "[8]": {"molecular_target": "Serine/threonine-protein kinase PLK2 (Homo sapiens) (UniProt Q9NYY3)", "assay": "Inhibition of human Snk (65 to 409 residues) using casein as substrate measured after 40 mins in presence of [gamma33P]ATP by scintillation counting method", "how_it_was_run": "(§2)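 Kinase panel of 422 kinases screened by Eurofins KinaseProfiler at a single test-compound concentration of 10 µM.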"}, "[9]": {"tested_on": "Serine/threonine-protein kinase Sgk1 (Homo sapiens), O00141 [S422D]", "assay": "Inhibition of recombinant human SGK S422D mutant (60 to end residues) at 10 uM using GRPRTSSFAEGKK as substrate measured after 40 mins in presence of [gamma33P]ATP by scintillation counting method"}, "[10]": {"molecular_target": "Ephrin type-B receptor 4 (Homo sapiens) (UniProt P54760)", "sequence (P54760 whole entry)": "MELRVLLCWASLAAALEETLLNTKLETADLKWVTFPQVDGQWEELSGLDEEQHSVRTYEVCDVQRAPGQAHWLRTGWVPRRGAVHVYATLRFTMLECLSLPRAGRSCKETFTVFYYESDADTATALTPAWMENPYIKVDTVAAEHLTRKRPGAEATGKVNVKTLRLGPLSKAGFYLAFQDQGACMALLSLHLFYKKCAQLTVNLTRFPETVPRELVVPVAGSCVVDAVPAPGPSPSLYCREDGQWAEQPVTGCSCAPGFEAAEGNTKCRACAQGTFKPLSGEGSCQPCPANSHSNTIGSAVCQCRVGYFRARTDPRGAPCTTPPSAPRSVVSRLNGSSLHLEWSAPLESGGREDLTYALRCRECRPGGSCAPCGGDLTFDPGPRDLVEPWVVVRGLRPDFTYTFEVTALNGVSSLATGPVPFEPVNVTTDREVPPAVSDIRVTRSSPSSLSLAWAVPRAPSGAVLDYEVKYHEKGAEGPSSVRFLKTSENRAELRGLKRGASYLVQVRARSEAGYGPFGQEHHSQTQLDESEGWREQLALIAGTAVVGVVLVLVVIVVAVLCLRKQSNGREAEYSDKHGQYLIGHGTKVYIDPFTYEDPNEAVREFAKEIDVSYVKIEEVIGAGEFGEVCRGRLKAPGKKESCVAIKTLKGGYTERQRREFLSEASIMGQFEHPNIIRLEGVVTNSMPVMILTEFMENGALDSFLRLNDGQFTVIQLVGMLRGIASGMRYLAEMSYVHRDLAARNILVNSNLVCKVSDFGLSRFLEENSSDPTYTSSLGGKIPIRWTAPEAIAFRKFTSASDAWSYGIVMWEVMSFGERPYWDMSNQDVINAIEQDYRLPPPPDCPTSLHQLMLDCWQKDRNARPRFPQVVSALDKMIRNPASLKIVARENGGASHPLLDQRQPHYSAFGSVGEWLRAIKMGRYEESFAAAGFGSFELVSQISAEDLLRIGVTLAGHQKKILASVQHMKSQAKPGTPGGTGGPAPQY", "assay": "Inhibition of recombinant human EphB4 (561 to end residues) at 10 uM using poly (Glu, Tyr) 4:1 as substrate measured after 40 mins in presence of [gamma33P]ATP by scintillation counting method"}, "[11]": {"tested_on": "Tyrosine-protein kinase ABL1 (Homo sapiens), P00519 [Q252H]", "assay": "Inhibition of recombinant human ABL Q252H mutant (27 to end residues) at 10 uM using EAIYAAPFAKKK as substrate measured after 40 mins in presence of [gamma33P]ATP by scintillation counting method"}, "[12]": {"molecular_target": "Mast/stem cell growth factor receptor Kit (Homo sapiens) (UniProt P10721)", "sequence (P10721 whole entry)": "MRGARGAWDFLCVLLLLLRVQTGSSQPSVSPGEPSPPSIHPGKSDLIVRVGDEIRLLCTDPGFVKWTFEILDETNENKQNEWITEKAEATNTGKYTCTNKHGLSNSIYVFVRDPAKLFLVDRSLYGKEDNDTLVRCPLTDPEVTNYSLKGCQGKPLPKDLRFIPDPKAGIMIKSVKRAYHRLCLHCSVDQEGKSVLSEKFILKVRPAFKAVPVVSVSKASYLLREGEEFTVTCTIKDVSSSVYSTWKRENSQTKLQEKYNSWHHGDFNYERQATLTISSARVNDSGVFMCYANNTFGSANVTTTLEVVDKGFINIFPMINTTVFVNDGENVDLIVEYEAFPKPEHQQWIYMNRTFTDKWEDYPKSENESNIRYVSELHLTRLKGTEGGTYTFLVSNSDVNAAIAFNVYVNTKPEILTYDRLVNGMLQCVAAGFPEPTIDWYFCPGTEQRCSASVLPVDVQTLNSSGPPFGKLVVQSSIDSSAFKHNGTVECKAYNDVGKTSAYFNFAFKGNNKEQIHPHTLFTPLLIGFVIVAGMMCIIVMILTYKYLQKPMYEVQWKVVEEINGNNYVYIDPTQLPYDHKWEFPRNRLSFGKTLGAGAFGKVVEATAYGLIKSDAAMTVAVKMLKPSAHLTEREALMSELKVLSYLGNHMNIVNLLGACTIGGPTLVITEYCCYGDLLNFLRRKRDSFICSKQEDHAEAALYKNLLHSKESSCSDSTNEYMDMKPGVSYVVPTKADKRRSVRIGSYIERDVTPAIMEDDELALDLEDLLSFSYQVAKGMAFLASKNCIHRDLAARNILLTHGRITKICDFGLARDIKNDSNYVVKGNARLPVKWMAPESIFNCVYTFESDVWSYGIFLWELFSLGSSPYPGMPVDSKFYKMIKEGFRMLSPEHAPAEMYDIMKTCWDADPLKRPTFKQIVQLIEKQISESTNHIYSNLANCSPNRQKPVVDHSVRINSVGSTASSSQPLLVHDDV", "assay": "Inhibition of recombinant human c-Kit (544 to end residues) at 10 uM using poly(Glu, Tyr) 4:1 as substrate measured after 40 mins in presence of [gamma33P]ATP by scintillation counting method"}, "Mus musculus": {"species_on_record": "Mus musculus", "assay": "Inhibition of full-length recombinant mouse BLK V421E mutant at 10 uM using poly(Glu, Tyr) 4:1 as substrate measured after 40 mins in presence of [gamma33P]ATP by scintillation counting method", "how_it_was_run": "as §2"}, "[13]": {"molecular_target": "Insulin receptor-related protein (Homo sapiens) (UniProt P14616)", "assay": "Inhibition of recombinant human IRR (943 to 1266 residues) at 10 uM using myelin basic protein as substrate measured after 40 mins in presence of [gamma33P]ATP by scintillation counting method"}, "[14]": {"molecular_target": "Cytoplasmic tyrosine-protein kinase BMX (Homo sapiens) (UniProt P51813)", "assay": "Inhibition of full-length recombinant human BMX at 10 uM using poly(Glu, Tyr) 4:1 as substrate measured after 40 mins in presence of [gamma33P]ATP by scintillation counting method", "how_it_was_run": "as §2"}, "[15]": {"molecular_target": "Mitogen-activated protein kinase kinase kinase 9 (Homo sapiens) (UniProt P80192)", "sequence (P80192 whole entry, looked up, the tested form may be a part)": "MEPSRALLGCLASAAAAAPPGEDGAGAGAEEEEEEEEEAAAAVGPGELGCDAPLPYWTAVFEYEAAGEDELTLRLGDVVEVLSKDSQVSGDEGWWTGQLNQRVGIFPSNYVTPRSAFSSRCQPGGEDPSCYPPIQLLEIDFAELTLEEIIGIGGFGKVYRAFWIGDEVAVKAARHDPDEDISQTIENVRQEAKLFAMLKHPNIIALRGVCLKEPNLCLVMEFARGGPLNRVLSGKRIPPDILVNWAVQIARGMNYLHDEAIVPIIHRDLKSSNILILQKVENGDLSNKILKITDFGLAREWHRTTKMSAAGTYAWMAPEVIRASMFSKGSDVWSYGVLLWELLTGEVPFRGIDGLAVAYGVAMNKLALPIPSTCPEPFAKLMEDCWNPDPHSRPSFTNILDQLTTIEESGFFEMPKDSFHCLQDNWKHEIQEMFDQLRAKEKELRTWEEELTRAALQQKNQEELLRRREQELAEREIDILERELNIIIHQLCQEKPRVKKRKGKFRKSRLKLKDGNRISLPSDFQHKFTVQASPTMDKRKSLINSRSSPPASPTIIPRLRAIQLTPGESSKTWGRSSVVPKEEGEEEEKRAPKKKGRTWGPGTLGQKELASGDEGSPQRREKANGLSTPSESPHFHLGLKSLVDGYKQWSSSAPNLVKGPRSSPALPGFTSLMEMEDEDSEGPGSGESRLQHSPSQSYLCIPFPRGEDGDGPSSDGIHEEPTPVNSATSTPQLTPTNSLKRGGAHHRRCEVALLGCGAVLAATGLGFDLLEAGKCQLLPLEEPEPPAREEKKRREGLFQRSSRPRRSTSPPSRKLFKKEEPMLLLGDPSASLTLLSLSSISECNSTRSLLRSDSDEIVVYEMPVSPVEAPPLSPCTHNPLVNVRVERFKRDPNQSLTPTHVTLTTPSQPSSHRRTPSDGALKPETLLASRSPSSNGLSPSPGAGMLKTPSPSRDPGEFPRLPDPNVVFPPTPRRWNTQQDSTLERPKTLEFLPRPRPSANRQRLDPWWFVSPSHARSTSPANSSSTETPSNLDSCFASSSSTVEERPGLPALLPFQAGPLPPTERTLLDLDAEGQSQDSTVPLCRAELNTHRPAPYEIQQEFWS", "assay": "Inhibition of recombinant human MLK1 (134 to 414 residues) at 10 uM using casein as substrate measured after 40 mins in presence of [gamma33P]ATP by scintillation counting method"}, "[16]": {"molecular_target": "Bromodomain and PHD finger-containing protein 3 (Homo sapiens) (UniProt Q9ULD4)", "assay": "Binding affinity to human partial length BRPF3 (E588 to G701 residues) expressed in bacterial expression system at 1 uM by BROMOscan assay", "how_it_was_run": "as §1"}, "[17]": {"molecular_target": "Myotonin-protein kinase (Homo sapiens) (UniProt Q09013)", "assay": "Inhibition of recombinant human DMPK (1 to 549 residues) at 10 uM using KKSRGDYMTMQIG as substrate measured after 40 mins in presence of [gamma33P]ATP by scintillation counting method"}, "[18]": {"tested_on": "Tyrosine-protein kinase receptor UFO (Homo sapiens), P30530 [Q764R]", "assay": "Inhibition of recombinant human AXL Q764R mutant (473 to end residues) at 10 uM using KKSRGDYMTMQIG as substrate measured after 40 mins in presence of [gamma33P]ATP by scintillation counting method"}, "[19]": {"molecular_target": "Insulin-like growth factor 1 receptor (Homo sapiens) (UniProt P08069)", "assay": "Inhibition of recombinant human activated IGF1R (959 to end residues) at 10 uM using KKKSPGEYVNIEFG as substrate measured after 40 mins in presence of [gamma33P]ATP by scintillation counting method"}, "[20]": {"molecular_target": "Phosphorylase b kinase gamma catalytic chain, skeletal muscle/heart isoform (Homo sapiens) (UniProt Q16816)", "assay": "Inhibition of recombinant full-length human PhKgamma1 at 10 uM using KKLNRTLSFAEPG as substrate measured after 120 mins in presence of [gamma33P]ATP by scintillation counting method"}, "[21]": {"tested_on": "Serine/threonine-protein kinase Chk2 (Homo sapiens), O96017 [R145W]", "assay": "Inhibition of recombinant human CHK2 R145W mutant (5 to end residues) at 10 uM using KKKVSRSGLYRSPSMPENLNRPR as substrate measured after 40 mins in presence of [gamma33P]ATP by scintillation counting method"}, "[22]": {"molecular_target": "Serine/threonine-protein kinase TBK1 (Homo sapiens) (UniProt Q9UHD2)", "assay": "Inhibition of recombinant full-length human TBK1 at 10 uM using KRRRALS(p)VASLPGL as substrate measured after 40 mins in presence of [gamma33P]ATP by scintillation counting method"}}, "note": "Calls of active or inactive are those of the source. No cut-off for these calls is given here.", "data": [{"smiles": "CN1C[C@H](Nc2nc3cc[nH]c3c(=O)n2C)C[C@H](c2ccc3c(c2)OCCO3)C1", "values": [{"measurement": "Activity", "setting": "[1]", "result": "inactive"}, {"measurement": "inhibition", "setting": "[2]", "result": "inactive"}, {"measurement": "inhibition", "setting": "[3]", "result": "inactive"}, {"measurement": "inhibition", "setting": "[4]", "result": "inactive"}, {"measurement": "inhibition", "setting": "[5]", "result": "inactive"}, {"measurement": "inhibition", "setting": "[6]", "result": "inactive"}, {"measurement": "inhibition", "setting": "[7]", "result": "inactive"}, {"measurement": "inhibition", "setting": "[8]", "result": "inactive"}, {"measurement": "inhibition", "setting": "[9]", "result": "inactive"}, {"measurement": "inhibition", "setting": "[10]", "result": "inactive"}, {"measurement": "inhibition", "setting": "[11]", "result": "inactive"}, {"measurement": "inhibition", "setting": "[12]", "result": "inactive"}, {"measurement": "inhibition", "setting": "Mus musculus", "result": "inactive"}, {"measurement": "inhibition", "setting": "[13]", "result": "inactive"}, {"measurement": "inhibition", "setting": "[14]", "result": "inactive"}, {"measurement": "inhibition", "setting": "[15]", "result": "inactive"}, {"measurement": "Activity", "setting": "[16]", "result": "Active"}, {"measurement": "inhibition", "setting": "[17]", "result": "inactive"}, {"measurement": "inhibition", "setting": "[18]", "result": "inactive"}, {"measurement": "inhibition", "setting": "[19]", "result": "inactive"}, {"measurement": "inhibition", "setting": "[20]", "result": "inactive"}, {"measurement": "inhibition", "setting": "[21]", "result": "inactive"}, {"measurement": "inhibition", "setting": "[22]", "result": "inactive"}]}]}
